Screening data as filed in PubChem.
The list is not random: actives were taken first. Their share in the collection is about 1.9%.
CHRM5 PAM – positive allosteric modulators of human muscarinic M5 receptor. 0.3% of 360,000 active. activation, % at 3 µM. P08912. CHO-K1 hM5, Fluo-8 calcium, ACh EC20 PAM; 0% = ACh EC20, 100% = ACh EC100;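 active = activation above the run cutoff, the mean activation of all test compounds plus 3 SD, cut at about 18% in these data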
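Probe or stimulus: acetylcholine, EC20 level; Assay system: human M5 receptor in CHO-K1 cells; Schedule: compound preincubation 140 s before EC20 acetylcholine addition; Technique: intracellular calcium via Fluo-8 fluorescence; Dosing: single-point, 3 µM nominal; Read-out basis: percent activation from peak-over-basal fluorescence ratio, scaled EC20-to-EC100 acetylcholine; Repeats: one well per compound, no replicates.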
CHRM5 agonist – agonists of human muscarinic M5 receptor (CHRM5); P08912; CHO-K1 hM5 cells, Fluo-8 calcium fluorescence; 0% DMSO wells, 100% maximal acetylcholine response; activation, % at 3 µM; 0.19% of 360,000 active;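 active = activation above the run's mean over test compounds plus 3 SD, cut at about 23% in these data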;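 note: signal is peak over basal fluorescence ratio across the kinetic read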
M5 antag – blocks acetylcholine activation of human M5 receptor; P08912; 0.59% of 360,000 active; inhibition, % at 3 µM; CHO-hM5 cells, Fluo-8 calcium fluorescence, ACh EC80;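 active = inhibition above a per-plate cutoff, the mean of that plate's test compounds plus 3 SD, cut at about 27% in these data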;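 note: 0% = acetylcholine EC80 with DMSO and 100% = DMSO without agonist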
CHRM4 agonist – CHRM4 agonism in calcium assay; CHO-K1 hM4/Gqi5, Fluo-8 calcium fluorescence; vehicle 0%, full acetylcholine response 100%; activation, % at 3 µM; 0.14% of 360,000 active; AID 624127;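 active = activation above the run mean over all test wells plus 3 SD, cut at about 32% in these data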;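 note: peak over basal fluorescence ratio per well then scaled between controls; 0% = DMSO wells and 100% = acetylcholine at EC100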
Target sequence (P08173 whole entry, looked up): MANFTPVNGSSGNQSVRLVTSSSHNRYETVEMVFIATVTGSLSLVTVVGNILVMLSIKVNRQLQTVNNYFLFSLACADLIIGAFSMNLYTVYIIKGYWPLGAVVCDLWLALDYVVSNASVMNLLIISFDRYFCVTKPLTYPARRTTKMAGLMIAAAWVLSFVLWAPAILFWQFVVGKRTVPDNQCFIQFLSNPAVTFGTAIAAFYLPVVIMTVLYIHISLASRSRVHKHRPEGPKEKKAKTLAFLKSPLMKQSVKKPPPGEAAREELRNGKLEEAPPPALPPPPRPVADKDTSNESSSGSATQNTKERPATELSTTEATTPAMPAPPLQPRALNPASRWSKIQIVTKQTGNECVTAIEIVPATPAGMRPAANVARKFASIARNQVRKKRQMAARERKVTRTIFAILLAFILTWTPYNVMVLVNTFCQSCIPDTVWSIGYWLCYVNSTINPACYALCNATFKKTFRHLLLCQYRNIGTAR
CHRM4 antagonist – antagonists of human muscarinic M4 receptor (CHRM4) | 0.73% of 360,000 active | CHO-hM4 cells, ACh EC80, Fluo-8 calcium fluorescence | AID 624125 | inhibition, % at 3 µM;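 active = inhibition above its plate's cutoff, the mean inhibition of sample wells plus 3 SD, cut at about 27% in these data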;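 note: 0% = acetylcholine EC80 with DMSO and 100% = DMSO without agonist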
CHRM4 PAM – potentiates acetylcholine response at human M4 receptor; P08173; 0.4% of 360,000 active; CHO-K1 hM4/Gqi5, Fluo-8 calcium fluorescence, ACh EC20; 0% = ACh EC20, 100% = maximal ACh; activation, % at 3 µM;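 active = activation above its plate's cutoff, the mean activation of sample wells plus 3 SD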
* = called active by the depositor.

SMILES | CHRM5 PAM | CHRM5 agonist | M5 antag | CHRM4 agonist | CHRM4 antagonist | CHRM4 PAM
COc1ccc(OC)c(-c2c3cc(O)c(=O)cc-3oc3cc(O)c(O)cc23)c1 | -13 | 55* | 12 | 60* | 13 | -17
COc1cccc(N=Nc2ccc3cccnc3c2O)c1 | -19 | 42* | 21 | 43* | 19 | -13
CN(CC(=O)Nc1ccc(N2CCOCC2)cc1)CC(=O)Nc1cccc(C#N)c1 | 6 | 3 | 5 | 6 | -1 | 23*
NC(=O)c1nc(C(=O)N2CCCCC2)c2ccccc2n1 | 8 | 3 | 11 | 1 | -5 | 6
Cc1cc(-c2ccc(Cl)cc2)n2nc(N)nc2n1 | 0 | -2 | -11 | 0 | -1 | 28*
Cn1c(=O)n(C)c2cc(CNC(=O)[C@H]3O[C@@H](n4ccc(=O)[nH]c4=O)[C@H](O)[C@@H]3O)ccc21 | 9 | 5 | -7 | 1 | -14 | 6
CC(=O)Nc1ccc2c(c1)C(=Nc1cccc(C)c1)c1ccccc1-2 | -7 | -2 | 22 | 2 | -13 | 16*
Cc1ccc(-c2cc(C(=O)Nc3cc(C)ccc3O)no2)cc1 | -1 | 0 | 11 | 1 | -3 | 8
Cc1ccc(-c2nn(-c3ccccc3)cc2/C=N/NC(=O)c2ccc(Br)o2)cc1 | 0 | -2 | 5 | 4 | 4 | -2
Cc1cn([C@H]2C[C@H](O)[C@@H](CNS(=O)(=O)N3CCCC3)O2)c(=O)[nH]c1=O | -2 | 1 | 2 | 1 | -2 | -3
CC1CCCN(S(=O)(=O)c2ccc(Br)s2)C1 (stereo not given) | 1 | -6 | -5 | -1 | 4 | -1
COc1cccc(-c2cnc3c(NC(C)=O)cc(-c4ccc(C(=O)NC5CC5)cc4)cn23)c1 | -3 | 0 | 2 | 9 | -2 | -2
CC1=C(C(=O)OC2CCCCCC2)C(c2ccc(C)o2)C2=C(CCCC2=O)N1 (stereo not given) | 4 | -4 | -6 | 2 | -4 | 3
O=C(O)C1=CCC=CC1C(=O)O (stereo not given) | -2 | 1 | -1 | 1 | 3 | -3
O=C(N/N=C/c1cn(-c2cccs2)nc1-c1ccccc1)c1ccccc1O | -17 | 2 | 28* | 12 | 15 | -14
O=c1c(O)c(-c2cccs2)oc2ccccc12 | -4 | 9 | 5 | 16 | 13 | -9
CCN1C(=O)[C@H]2[C@@H](c3ccc(C(F)(F)F)cc3)N[C@]3(CCCN(Cc4ccco4)C3=O)[C@H]2C1=O | -4 | 1 | 5 | 0 | -6 | 1
S=C(Nc1ccc(Cl)c(Cl)c1)NC1CCCCC1 | -23 | 3 | 29* | 18 | 15 | -10
O=C(Cc1ccccc1)Nc1cccnc1 | 7 | -1 | -2 | 0 | 3 | 14
CC1=Nn2c(nnc2-c2cc(-c3ccccc3)n[nH]2)SC1 | 3 | -4 | -5 | 1 | -14 | 11
CCOC(=O)c1ccc(N=c2scc(C)n2CC)cc1 | -6 | -8 | 16 | -1 | -8 | -8
CCC(=O)c1ccc2c(c1)N(CCCN(C)C)c1ccccc1S2 | -19 | -1 | 74* | 5 | 39* | -17
CCOC(=O)[C@]12CCCC=C1N(CCC1=CCCCC1)C(=O)[C@H](CC(=O)N1CCC(c3ccccc3)CC1)C2 | -3 | -2 | -3 | 0 | -22 | -1
Cc1ccc(NC(=S)N(CCCN2CCOCC2)Cc2cccs2)c(C)c1 | 4 | -4 | 4 | 1 | -9 | 0
c1ccc(CN2CCN(C3CCCSc4ccccc43)CC2)cc1 (stereo not given) | 5 | -19 | -4 | 1 | 35* | -13
SMILES | CHRM5 PAM | CHRM5 agonist | M5 antag | CHRM4 agonist | CHRM4 antagonist | CHRM4 PAM
CC(=O)C1=CCC(c2ccc(Cl)cc2)N(S(=O)(=O)c2ccccc2)C1 (stereo not given) | -5 | -2 | 7 | 3 | -6 | -7
COC(=O)c1ccc2nc(-c3ccccc3)c(Cc3cccc(F)c3)n2c1 | -24 | -6 | 10 | -1 | 8 | 0
Cc1c(Cl)cccc1NC(=S)N(CCCN1CCOCC1)Cc1cccs1 | -17 | -5 | 3 | 2 | 56* | -39
CCN(CC)S(=O)(=O)c1ccc(N2CCN(c3ccccc3OC)CC2)c(N)c1 | -16 | 7 | 30* | 18 | 20 | -15
CCOC(=O)[C@]12CCCC=C1N(Cc1ccccc1)C(=O)[C@H](CC(=O)N1CCC(c3ccccc3)CC1)C2 | -10 | -1 | 4 | 3 | -10 | 6
Cc1ccc(C)c(OCc2cc(C(=O)N(C)Cc3ccccn3)no2)c1 | -3 | -1 | 5 | 3 | 0 | -1
S=c1[nH]nc(-c2ccncc2)n1/N=C/c1cn(-c2ccccc2)nc1-c1ccccc1 | 23* | 17 | 5 | 12 | 0 | 9
Oc1ccc(Cl)cc1C1=NNC(c2cccs2)C1 (stereo not given) | -2 | -1 | 6 | 0 | 3 | -5
Cc1ccc(CNC(=O)CN(C)S(=O)(=O)c2ccc(F)cc2)cc1 | 20* | 1 | -22 | 2 | -22 | -2
CN(C)C(=O)c1cccc(COc2ccc(N3C(N)=NC(N)=NC3(C)C)cc2Cl)c1 | -8 | -3 | 5 | 1 | 9 | -6
Cc1ccc(OCCCCn2ccnc2C)c(C)c1 | -17 | -12 | 7 | 13 | -7 | -8
CNc1nc(NCc2ccc(N(C)C)cc2)c2sccc2n1 | -4 | 1 | 8 | 4 | 3 | -6
CC(Oc1ccccc1)c1nnc(SCC(=O)NC2CC2)n1C (stereo not given) | -7 | -4 | 3 | 2 | 1 | 20*
O=C(NCCO)C(=O)Nc1cc2c3c(c1)CC(=O)N3CCC2 | 8 | -4 | 1 | -1 | 1 | 14*
COc1ccccc1-n1c(-c2ccccc2)c[n+]2c1CCc1ccccc1-2 | -18 | -11 | 31* | 1 | 34* | -17
CCN(CC(=O)Nc1cc(C)on1)CC(=O)Nc1ccccc1C(F)(F)F | 8 | 4 | -16 | 2 | 0 | 8
Cc1ccc(CC2C(=O)N(CC(=O)O)C(=O)C2C)cc1 (stereo not given) | -1 | 1 | 3 | 1 | 29* | 15
COC(=O)c1ccc(CN2CCN(C3CCCC3)C(CCO)C2)cc1 (stereo not given) | -8 | -10 | -2 | 1 | 77* | -21
N#Cc1nc(-c2ccccc2F)oc1NCCc1ccccc1 | -9 | -2 | 5 | 0 | 27* | 7
